Source: ChEMBL document CHEMBL1154388

Columns and labels:
[1] = molecular target: Metabotropic glutamate receptor 5 (Rattus norvegicus) (UniProt P31424); assay: Positive allosteric modulator activity at rat mGluR5 receptor expressed in HEK293 cells assessed as potentiation of glutamate-induced response at 30 uM relative to glutamate; format: cell-based
Method in brief: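 In mGluR5-expressing HEK293A cells in the calcium mobilization assay, response amplitude with test compound present is expressed as a percentage of the maximal response to glutamate. Values are the average of n≥3.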

[2] = molecular target: T1, Metabotropic glutamate receptor 5 (Rattus norvegicus, UniProt P31424); assay: Antagonist activity at rat mGluR5 expressed in HEK293 cells by calcium mobilization assay; format: functional, cell-based
T1 sequence (P31424 whole entry): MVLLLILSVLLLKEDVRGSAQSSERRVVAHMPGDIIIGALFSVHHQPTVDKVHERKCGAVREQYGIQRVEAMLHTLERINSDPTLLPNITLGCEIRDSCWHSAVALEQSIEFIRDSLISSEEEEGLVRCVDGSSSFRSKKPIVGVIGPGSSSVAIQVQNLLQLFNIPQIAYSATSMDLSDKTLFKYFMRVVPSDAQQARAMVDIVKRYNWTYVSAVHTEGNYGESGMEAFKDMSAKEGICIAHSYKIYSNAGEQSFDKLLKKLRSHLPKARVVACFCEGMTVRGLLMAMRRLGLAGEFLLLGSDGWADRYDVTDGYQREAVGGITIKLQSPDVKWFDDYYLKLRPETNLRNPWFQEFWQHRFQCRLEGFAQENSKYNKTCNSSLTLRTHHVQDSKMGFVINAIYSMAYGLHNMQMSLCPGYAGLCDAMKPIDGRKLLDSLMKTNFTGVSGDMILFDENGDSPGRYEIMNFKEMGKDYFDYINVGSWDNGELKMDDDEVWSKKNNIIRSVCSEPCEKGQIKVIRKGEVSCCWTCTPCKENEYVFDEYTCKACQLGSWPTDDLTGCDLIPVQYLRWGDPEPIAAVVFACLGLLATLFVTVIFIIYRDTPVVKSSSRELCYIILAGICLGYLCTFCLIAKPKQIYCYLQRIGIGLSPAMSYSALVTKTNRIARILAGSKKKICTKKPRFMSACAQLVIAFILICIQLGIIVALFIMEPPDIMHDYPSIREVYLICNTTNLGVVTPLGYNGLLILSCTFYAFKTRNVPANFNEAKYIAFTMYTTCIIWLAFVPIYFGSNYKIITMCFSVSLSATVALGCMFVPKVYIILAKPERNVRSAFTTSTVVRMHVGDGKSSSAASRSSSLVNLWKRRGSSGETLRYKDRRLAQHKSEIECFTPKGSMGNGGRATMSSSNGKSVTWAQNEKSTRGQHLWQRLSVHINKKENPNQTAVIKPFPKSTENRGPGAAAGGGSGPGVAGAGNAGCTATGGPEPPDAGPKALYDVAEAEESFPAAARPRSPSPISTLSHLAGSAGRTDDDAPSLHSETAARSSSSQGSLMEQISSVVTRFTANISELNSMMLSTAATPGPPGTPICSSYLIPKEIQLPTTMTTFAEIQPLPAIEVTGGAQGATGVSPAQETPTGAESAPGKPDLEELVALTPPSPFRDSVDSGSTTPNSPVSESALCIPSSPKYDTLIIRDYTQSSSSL
Method in brief: (§1)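 Rat mGluR5 in HEK293A cells and rat mGluR1 in BHK cells were loaded with a Ca²⁺-sensitive fluorescent dye and washed. Compound was added 3 s after baseline and incubated for 140 s.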

[3] = molecular target: Metabotropic glutamate receptor 1 (Rattus norvegicus, UniProt P23385); assay: Antagonist activity at rat mGluR1 expressed in BHK cells by calcium mobilization assay; format: functional, cell-based; method in brief: as §1
Chain of Metabotropic glutamate receptor 1 (P23385 whole entry): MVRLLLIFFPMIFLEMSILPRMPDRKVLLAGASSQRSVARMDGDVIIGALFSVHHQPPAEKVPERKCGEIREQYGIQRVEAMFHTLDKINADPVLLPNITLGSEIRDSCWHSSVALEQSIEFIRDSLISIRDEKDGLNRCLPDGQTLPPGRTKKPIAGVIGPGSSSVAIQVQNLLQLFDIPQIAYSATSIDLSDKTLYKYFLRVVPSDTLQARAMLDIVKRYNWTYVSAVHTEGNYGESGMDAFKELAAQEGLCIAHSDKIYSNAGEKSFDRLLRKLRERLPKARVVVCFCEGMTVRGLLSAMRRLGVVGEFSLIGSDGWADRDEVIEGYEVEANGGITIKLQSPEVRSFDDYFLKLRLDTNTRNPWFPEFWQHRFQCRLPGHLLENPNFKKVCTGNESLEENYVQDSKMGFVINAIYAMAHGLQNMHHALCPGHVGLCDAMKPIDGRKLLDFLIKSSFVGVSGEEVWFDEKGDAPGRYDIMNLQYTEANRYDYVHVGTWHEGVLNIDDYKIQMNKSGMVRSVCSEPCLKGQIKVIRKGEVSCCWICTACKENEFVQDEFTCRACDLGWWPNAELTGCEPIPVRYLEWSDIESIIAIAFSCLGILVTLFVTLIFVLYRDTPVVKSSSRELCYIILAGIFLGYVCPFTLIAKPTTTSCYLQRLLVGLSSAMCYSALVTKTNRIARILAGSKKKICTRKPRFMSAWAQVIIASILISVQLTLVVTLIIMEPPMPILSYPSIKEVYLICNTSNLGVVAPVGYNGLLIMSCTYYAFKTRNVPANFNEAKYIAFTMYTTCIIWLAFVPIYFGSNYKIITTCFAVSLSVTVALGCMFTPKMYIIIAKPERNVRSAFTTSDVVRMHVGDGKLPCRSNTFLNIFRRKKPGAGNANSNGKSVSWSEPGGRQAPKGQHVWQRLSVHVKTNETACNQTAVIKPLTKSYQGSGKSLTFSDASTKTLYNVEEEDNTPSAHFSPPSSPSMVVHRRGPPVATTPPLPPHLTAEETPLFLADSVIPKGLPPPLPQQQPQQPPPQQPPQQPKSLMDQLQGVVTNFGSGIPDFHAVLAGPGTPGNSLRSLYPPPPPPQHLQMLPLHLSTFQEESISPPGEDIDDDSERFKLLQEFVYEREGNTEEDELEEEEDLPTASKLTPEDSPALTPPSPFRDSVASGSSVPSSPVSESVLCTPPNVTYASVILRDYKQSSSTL

[4] = molecular target: T1, Metabotropic glutamate receptor 5; assay: Displacement of [3H]3methoxy-5-(pyridin-2-ylethynyl)pyridine from rat mGluR5
[5] = molecular target: T1, Metabotropic glutamate receptor 5; assay: (§2) Positive allosteric modulator activity at rat mGluR5 receptor expressed in HEK293 cells assessed as potentiation of glutamate-induced response; format: cell-based
[6] = molecular target: Metabotropic glutamate receptor 5 (Rattus norvegicus) (UniProt P31424); assay: as §2; format: cell-based

Chain of Metabotropic glutamate receptor 5 (Rattus norvegicus) (P31424 21-1203 limits assumed): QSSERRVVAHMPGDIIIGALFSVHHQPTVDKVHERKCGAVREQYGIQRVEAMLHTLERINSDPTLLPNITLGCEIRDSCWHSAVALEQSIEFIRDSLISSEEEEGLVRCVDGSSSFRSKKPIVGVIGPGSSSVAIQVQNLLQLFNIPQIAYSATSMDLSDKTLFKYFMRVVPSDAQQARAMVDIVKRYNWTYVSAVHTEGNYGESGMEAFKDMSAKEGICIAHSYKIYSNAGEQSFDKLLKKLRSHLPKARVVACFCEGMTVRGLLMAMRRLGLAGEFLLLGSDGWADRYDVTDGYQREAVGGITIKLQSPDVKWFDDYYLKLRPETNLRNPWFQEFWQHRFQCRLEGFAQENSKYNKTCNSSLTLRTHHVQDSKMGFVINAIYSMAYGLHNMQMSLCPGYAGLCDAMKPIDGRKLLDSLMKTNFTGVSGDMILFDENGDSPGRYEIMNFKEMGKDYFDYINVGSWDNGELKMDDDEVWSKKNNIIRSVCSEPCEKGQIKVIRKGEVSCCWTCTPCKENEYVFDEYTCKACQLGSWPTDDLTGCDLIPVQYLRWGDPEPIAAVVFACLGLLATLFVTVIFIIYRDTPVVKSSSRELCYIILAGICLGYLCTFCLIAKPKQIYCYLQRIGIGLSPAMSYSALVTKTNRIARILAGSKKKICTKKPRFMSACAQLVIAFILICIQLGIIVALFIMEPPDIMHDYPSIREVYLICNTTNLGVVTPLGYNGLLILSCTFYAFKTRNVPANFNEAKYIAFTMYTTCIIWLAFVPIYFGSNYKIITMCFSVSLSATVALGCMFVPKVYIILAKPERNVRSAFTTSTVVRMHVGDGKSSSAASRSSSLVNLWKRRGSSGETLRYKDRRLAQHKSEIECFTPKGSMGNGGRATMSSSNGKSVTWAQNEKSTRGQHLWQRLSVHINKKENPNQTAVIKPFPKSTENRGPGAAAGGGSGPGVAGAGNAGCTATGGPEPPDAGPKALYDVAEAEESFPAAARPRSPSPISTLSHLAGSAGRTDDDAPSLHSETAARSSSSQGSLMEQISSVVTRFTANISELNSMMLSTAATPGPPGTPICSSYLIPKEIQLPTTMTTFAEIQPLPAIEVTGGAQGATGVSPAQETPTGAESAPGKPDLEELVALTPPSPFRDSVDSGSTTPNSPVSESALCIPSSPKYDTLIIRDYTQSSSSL

COc1cccc(Nc2ncnc3ccc(Br)cc23)c1
Activity [1]: 34%
IC50 [2]: > 10000 nM

Clc1ccc(CNc2ncnc3ccc(Cl)cc23)cc1
IC50 [2]: > 30000 nM

Cc1cccc(Nc2ncnc3ccc(Br)cc23)c1
Activity [1]: 1.2%
IC50 [2]: 246 nM

CN(c1cccc(Br)c1)c1ncnc2ccc(Br)cc12
IC50 [2]: > 30000 nM

Brc1cccc(Nc2ncnc3ccc(Br)cc23)c1
Activity [1]: 2.5%
IC50 [2]: 174 nM

Clc1ccc2ncnc(Nc3cccc(Br)c3)c2c1
IC50 [3]: 955 nM
Ki [4]: 249 nM
Activity [1]: 1.2%
IC50 [2]: 124 nM

COc1ccc2ncnc(Nc3cccc(Cl)c3)c2c1
Activity [1]: 13%
IC50 [2]: 1510 nM

Clc1cccc(CNc2ncnc3ccc(Cl)cc23)c1
IC50 [2]: > 30000 nM

Fc1ccc2ncnc(Nc3cccc(Br)c3)c2c1
IC50 [3]: 713 nM
Ki [4]: 736 nM
Activity [1]: 0.6%
IC50 [2]: 96 nM

Clc1ccc2ncnc(NCc3ccccc3)c2c1
IC50 [2]: > 30000 nM

COc1cccc(Nc2ncnc3ccc(F)cc23)c1
Activity [1]: 50%
IC50 [2]: > 10000 nM

CCc1cccc(Nc2ncnc3ccc(F)cc23)c1
EC50 [5]: > 10000 nM
Activity [6]: 52%

Fc1ccc2ncnc(Nc3ccccc3)c2c1
Activity [1]: 58%
IC50 [2]: > 10000 nM

Clc1ccc2ncnc(NCCc3ccccc3Cl)c2c1
IC50 [2]: > 30000 nM

Clc1ccc2ncnc(Sc3cccc(Br)c3)c2c1
IC50 [2]: > 30000 nM

Clc1ccc2ncnc(NCCc3ccccc3)c2c1
Activity [1]: 59%
IC50 [2]: > 10000 nM

Clc1ccc2ncnc(Oc3cccc(Br)c3)c2c1
Activity [1]: 14%
IC50 [2]: 6570 nM

N#Cc1cccc(Nc2ncnc3ccc(F)cc23)c1
Activity [1]: 3.5%
IC50 [2]: 1370 nM

N#Cc1ccc2ncnc(Nc3cccc(Cl)c3)c2c1
Activity [1]: 35%
IC50 [2]: > 10000 nM

Clc1ccc(CCNc2ncnc3ccc(Cl)cc23)cc1
IC50 [2]: > 30000 nM

Brc1cccc(Oc2ncnc3ccc(Br)cc23)c1
Activity [1]: 49%
IC50 [2]: > 10000 nM

Clc1ccc2ncnc(Nc3ccccc3)c2c1
Activity [1]: 31%
IC50 [2]: > 10000 nM

Fc1ccc2ncnc(Nc3cccc(Cl)c3)c2c1
Activity [1]: 0.9%
IC50 [2]: 311 nM

Brc1cccc(Sc2ncnc3ccc(Br)cc23)c1
IC50 [2]: > 30000 nM

O=[N+]([O-])c1ccc2ncnc(Nc3cccc(Cl)c3)c2c1
Activity [1]: 2.4%
IC50 [2]: 274 nM

Fc1cc(Cl)cc(Nc2ncnc3ccc(F)cc23)c1
Activity [1]: 56%
IC50 [2]: > 10000 nM

Clc1ccc2ncnc(NCc3ccccc3Cl)c2c1
IC50 [2]: > 30000 nM

Clc1cccc(Nc2ncnc3ccc(Br)cc23)c1
IC50 [3]: 398 nM
Ki [4]: 116 nM
Activity [1]: 1.5%
IC50 [2]: 256 nM

Brc1cccc(Nc2nccc3ccc(Br)cc23)c1
Activity [1]: 5.4%
IC50 [2]: 4330 nM

FC(F)(F)c1cccc(Nc2ncnc3ccc(Br)cc23)c1
Activity [1]: 3.2%
IC50 [2]: 1720 nM

Brc1ccc2ncnc(Nc3ccccc3)c2c1
Activity [1]: 42%
IC50 [2]: > 10000 nM

Cc1cccc(Nc2ncnc3ccc(F)cc23)c1
Activity [1]: 3.5%
IC50 [2]: 1350 nM

Clc1ccc2nccc(Nc3cccc(Br)c3)c2c1
IC50 [2]: > 30000 nM

Fc1cccc(Nc2ncnc3ccc(Br)cc23)c1
Activity [1]: 8.8%
IC50 [2]: 1970 nM

CN(c1cccc(Br)c1)c1ncnc2ccc(Cl)cc12
IC50 [2]: > 30000 nM

Fc1ccc2ncnc(Nc3cccc(C(F)(F)F)c3)c2c1
Activity [1]: 32%
IC50 [2]: > 10000 nM

Clc1cccc(CCNc2ncnc3ccc(Cl)cc23)c1
IC50 [2]: > 30000 nM

Fc1ccc2ncnc(Nc3ccc(F)c(Cl)c3)c2c1
IC50 [2]: > 10000 nM

Clc1cccc(Nc2ncnc3ccc(Cl)cc23)c1
Activity [1]: 2.8%
IC50 [2]: 130 nM

Fc1ccc2ncnc(Nc3cccc(Cl)c3F)c2c1
Activity [1]: 5.2%
IC50 [2]: 3720 nM
